In ChEMBL document CHEMBL3621201, “Improving the Selectivity of Engineered Protease Inhibitors: Optimizing the P2 Prime Residue Using a Versatile Cyclic Peptide Library” (J Med Chem, 2015):
The source made the active and inactive calls. The calls are words filed in the database; no cut-off is given here. Bridge positions count the residues as written; N and C are the ends. Peptide text beside a SMILES is read from it.

What was measured:
Prothrombin [1] = target: T1, Prothrombin (Homo sapiens, UniProt P00734); experiment: Inhibition of alpha-thrombin (unknown origin) using Ac-ATPRpNA substrate by spectrophotometry method
Procedure, shortened: (§1)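 Inhibition constants were measured in 0.1 M Tris pH 8.0, 0.1 M NaCl, 0.005% Triton X-100 with 100 µM peptide-pNA substrate. Protease-specific additives were also included. Absorbance at 405 nm was read every 10 s over 300 s. Rates were compared with no-inhibitor controls, and Morrison Ki was fitted by non-linear regression.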

Trypsin [2] = target: T2, Trypsin (Homo sapiens, UniProt P07477+P07478+P35030); experiment: Inhibition of beta-trypsin (unknown origin) using Bz-FVRpNA substrate by spectrophotometry method; format: protein assay; procedure, shortened: as §1
Plasminogen [3] = target: T3, Plasminogen (Homo sapiens, UniProt P00747); experiment: Inhibition of plasmin (unknown origin) using Ac-RM(O2)YRpNA substrate by spectrophotometry method; procedure, shortened: as §1
T3 sequence (P00747 97-580 limits assumed): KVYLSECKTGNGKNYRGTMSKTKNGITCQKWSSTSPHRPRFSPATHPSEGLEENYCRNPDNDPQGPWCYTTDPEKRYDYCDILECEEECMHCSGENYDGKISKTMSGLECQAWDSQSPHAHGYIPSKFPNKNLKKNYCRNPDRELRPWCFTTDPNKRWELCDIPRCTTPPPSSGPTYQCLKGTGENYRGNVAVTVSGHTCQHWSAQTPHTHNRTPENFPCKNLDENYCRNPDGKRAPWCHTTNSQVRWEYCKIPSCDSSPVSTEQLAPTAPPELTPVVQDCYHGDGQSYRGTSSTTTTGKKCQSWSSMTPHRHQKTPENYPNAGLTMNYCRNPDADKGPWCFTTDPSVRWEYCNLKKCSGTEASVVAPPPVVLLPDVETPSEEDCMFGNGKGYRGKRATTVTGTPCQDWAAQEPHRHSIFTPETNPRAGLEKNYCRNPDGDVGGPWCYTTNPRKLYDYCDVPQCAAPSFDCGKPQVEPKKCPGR
T3 sequence (P00747 581-810 limits assumed): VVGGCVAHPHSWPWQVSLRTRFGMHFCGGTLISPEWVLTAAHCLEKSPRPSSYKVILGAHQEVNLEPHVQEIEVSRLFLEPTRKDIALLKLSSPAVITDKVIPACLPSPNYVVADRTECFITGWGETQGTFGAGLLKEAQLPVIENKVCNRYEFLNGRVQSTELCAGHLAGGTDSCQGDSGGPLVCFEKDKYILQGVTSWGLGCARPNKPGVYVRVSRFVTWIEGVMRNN

Kallikrein-5 = target: T4, Kallikrein-5 (Homo sapiens, UniProt Q9Y337); experiment: Inhibition of KLK5 (unknown origin) expressed in Pichia pastoris X33 using Ac-YRSR-pNA by spectrophotometry method; procedure, shortened: as §1
T4 sequence (Q9Y337 whole entry): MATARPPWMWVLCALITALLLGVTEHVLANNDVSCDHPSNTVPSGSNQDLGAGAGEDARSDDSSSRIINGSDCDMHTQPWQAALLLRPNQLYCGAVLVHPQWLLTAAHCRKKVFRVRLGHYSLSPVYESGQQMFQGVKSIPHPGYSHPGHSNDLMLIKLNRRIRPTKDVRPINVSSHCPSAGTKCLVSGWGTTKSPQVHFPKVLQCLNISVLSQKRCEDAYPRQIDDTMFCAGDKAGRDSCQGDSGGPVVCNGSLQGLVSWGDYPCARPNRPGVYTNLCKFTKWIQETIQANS

Kallikrein-4 [4] = target: T5, Kallikrein-4 (Homo sapiens, UniProt Q9Y5K2); experiment: Inhibition of KLK4 (unknown origin) expressed in Sf9 cells using FVQRpNA substrate by spectrophotometry method; procedure, shortened: as §1
T5 sequence (Q9Y5K2 whole entry): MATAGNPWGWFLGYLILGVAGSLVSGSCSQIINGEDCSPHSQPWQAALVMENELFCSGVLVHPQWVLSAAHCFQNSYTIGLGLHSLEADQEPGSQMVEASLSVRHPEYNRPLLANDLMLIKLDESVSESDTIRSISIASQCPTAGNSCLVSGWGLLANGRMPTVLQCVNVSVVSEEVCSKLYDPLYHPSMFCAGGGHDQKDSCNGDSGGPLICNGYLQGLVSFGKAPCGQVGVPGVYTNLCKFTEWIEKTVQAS

Kallikrein-4 [5] = target: T5, Kallikrein-4; experiment: Inhibition of KLK4 (unknown origin) expressed in Sf9 cells at 25 nM using FVQRpNA substrate by spectrophotometry method
[6] = target: T6, Suppressor of tumorigenicity 14 protein (Homo sapiens) (UniProt Q9Y5Y6); experiment: Inhibition of matriptase (unknown origin) at 10 uM using Ac-RQFRpNA substrate by spectrophotometry method
T6 sequence (whole entry): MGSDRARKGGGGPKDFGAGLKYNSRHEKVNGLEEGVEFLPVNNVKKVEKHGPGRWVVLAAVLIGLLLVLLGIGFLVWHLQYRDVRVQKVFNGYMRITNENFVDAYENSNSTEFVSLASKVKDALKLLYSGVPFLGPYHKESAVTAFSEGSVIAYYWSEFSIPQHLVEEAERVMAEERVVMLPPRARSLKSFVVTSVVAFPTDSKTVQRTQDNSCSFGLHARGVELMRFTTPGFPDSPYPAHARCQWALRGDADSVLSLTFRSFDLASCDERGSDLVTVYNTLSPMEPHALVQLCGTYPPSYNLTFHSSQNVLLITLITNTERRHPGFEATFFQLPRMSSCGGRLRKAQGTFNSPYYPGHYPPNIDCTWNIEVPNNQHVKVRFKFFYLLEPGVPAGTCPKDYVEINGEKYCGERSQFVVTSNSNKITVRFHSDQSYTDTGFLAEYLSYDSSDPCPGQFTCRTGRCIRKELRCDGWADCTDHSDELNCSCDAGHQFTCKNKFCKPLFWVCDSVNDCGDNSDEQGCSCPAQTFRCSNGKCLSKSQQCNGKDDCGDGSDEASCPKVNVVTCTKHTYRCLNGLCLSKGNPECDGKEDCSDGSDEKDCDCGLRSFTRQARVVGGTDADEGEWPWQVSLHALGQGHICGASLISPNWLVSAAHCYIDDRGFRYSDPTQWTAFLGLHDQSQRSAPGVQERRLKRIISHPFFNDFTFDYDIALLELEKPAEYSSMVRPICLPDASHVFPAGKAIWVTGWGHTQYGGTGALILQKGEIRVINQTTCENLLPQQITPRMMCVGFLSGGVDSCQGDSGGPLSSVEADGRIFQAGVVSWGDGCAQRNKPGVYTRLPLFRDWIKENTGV

[7] = target: Coagulation factor XI (Homo sapiens) (UniProt P03951); experiment: Inhibition of factor 11a (unknown origin) at 10 uM using Bz-FVRpNA substrate by spectrophotometry method
Sequence of Coagulation factor XI (Homo sapiens) (P03951 19-387 limits assumed): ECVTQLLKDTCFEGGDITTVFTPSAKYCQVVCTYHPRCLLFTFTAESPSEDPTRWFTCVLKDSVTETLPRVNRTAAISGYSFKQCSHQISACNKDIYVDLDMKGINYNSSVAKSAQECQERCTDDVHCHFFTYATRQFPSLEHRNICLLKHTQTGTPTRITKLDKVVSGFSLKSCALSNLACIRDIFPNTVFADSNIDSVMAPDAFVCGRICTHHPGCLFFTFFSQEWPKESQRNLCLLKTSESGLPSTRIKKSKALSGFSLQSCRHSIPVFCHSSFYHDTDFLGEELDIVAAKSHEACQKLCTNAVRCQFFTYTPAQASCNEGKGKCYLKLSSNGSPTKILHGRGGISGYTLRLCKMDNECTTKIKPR
Sequence of Coagulation factor XI (Homo sapiens) (P03951 388-625 limits assumed): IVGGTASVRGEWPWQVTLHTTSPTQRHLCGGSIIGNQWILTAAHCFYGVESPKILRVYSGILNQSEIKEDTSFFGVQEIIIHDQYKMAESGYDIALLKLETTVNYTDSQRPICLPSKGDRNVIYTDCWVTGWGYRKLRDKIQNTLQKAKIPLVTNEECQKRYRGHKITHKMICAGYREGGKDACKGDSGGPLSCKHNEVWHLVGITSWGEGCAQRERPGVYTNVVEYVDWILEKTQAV

[8] = target: Serine protease 1 (Homo sapiens) (UniProt P07477); experiment: Inhibition of beta-trypsin (unknown origin) at 25 nM using Bz-FVRpNA substrate by spectrophotometry method
Sequence of Serine protease 1 (Homo sapiens) (P07477 whole entry): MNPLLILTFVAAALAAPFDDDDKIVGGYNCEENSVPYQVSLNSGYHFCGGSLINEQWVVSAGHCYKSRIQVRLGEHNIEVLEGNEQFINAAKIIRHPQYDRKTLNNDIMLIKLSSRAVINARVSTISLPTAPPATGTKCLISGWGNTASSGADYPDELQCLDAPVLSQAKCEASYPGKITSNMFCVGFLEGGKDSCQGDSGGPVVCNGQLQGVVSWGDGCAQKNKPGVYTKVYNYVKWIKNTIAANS

[9] = target: Coagulation factor X (Homo sapiens) (UniProt P00742); experiment: Inhibition of factor 10a (unknown origin) at 50 uM using Ac-QRSRpNA substrate by spectrophotometry method
Sequence of Coagulation factor X (Homo sapiens) (P00742 41-179 limits assumed): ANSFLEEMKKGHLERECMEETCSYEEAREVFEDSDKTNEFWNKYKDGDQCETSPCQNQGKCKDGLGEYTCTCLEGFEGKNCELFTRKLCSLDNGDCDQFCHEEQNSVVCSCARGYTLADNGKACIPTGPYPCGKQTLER
Sequence of Coagulation factor X (Homo sapiens) (P00742 235-488 limits assumed): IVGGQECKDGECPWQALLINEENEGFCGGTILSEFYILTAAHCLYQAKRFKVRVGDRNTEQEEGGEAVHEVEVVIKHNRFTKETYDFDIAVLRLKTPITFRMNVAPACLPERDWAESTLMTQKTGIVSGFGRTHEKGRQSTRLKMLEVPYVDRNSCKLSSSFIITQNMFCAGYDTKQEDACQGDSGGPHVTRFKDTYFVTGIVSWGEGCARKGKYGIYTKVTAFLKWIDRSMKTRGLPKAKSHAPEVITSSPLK

Plasminogen [10] = target: T3, Plasminogen; experiment: Inhibition of plasmin (unknown origin) at 50 uM using Ac-RM(O2)YRpNA substrate by spectrophotometry method
Trypsin [11] = target: T2, Trypsin; experiment: Inhibition of trypsin (unknown origin); format: protein assay
Homo sapiens = species: Homo sapiens; experiment: Inhibition of alpha chymotrypsin (unknown origin) at 25 uM using Ac-GRPY-pNA by spectrophotometry method
Kallikrein-7 [12] = target: T7, Kallikrein-7 (Homo sapiens, UniProt P49862); experiment: Inhibition of KLK7 (unknown origin) expressed in Pichia pastoris X33 using KHLY-pNA substrate by spectrophotometry method; procedure, shortened: as §1
Target sequence in this assay (P49862 whole entry): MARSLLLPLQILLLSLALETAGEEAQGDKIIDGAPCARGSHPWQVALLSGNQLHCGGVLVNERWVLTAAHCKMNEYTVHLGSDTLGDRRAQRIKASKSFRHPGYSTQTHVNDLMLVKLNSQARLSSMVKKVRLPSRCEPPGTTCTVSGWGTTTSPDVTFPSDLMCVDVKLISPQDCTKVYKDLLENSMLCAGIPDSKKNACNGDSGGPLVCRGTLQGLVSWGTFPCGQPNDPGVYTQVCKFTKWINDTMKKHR

[13] = target: T8, Coagulation factor XII (Homo sapiens) (UniProt P00748); experiment: Inhibition of factor 12a-alpha (unknown origin) at 10 uM using Ac-QRFRpNA substrate by spectrophotometry method
T8 sequence (whole entry): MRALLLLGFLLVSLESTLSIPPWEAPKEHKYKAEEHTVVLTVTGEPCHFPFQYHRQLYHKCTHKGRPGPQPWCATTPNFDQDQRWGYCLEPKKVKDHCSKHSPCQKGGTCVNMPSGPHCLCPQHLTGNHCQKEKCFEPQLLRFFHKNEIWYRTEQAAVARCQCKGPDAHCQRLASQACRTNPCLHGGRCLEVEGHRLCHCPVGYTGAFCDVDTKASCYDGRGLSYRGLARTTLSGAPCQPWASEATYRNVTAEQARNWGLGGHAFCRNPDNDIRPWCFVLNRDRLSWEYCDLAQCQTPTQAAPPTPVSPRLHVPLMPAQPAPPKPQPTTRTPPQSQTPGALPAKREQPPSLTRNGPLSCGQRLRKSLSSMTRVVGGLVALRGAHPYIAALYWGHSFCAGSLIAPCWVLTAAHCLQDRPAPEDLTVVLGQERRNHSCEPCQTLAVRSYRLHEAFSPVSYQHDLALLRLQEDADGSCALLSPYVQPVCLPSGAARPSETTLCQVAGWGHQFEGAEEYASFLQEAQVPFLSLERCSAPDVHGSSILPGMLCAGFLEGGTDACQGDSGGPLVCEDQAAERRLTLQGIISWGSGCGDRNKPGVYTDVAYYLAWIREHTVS

Kallikrein-7 [14] = target: T7, Kallikrein-7; experiment: Inhibition of KLK7 (unknown origin) expressed in Pichia pastoris X33 at 200 nM using KHLY-pNA substrate by spectrophotometry method
Target sequence in this assay (P49862 30-253 limits assumed): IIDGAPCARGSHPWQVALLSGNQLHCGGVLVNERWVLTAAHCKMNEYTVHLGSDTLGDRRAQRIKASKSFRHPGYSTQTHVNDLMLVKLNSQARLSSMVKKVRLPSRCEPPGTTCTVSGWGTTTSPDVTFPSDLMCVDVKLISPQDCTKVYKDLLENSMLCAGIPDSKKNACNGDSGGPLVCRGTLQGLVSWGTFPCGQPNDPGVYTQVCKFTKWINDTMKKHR

[15] = target: Kallikrein-5 (Homo sapiens) (UniProt Q9Y337); experiment: Inhibition of KLK5 (unknown origin) expressed in Pichia pastoris X33 at 50 nM using Ac-YRSR-pNA by spectrophotometry method
Prothrombin [16] = target: T1, Prothrombin; experiment: Inhibition of alpha-thrombin (unknown origin) at 25 uM using Ac-ATPRpNA substrate by spectrophotometry method

SMILES	Ki (Prothrombin [1])	Ki (Trypsin [2])	Ki (Plasminogen [3])	Ki (Kallikrein-5)	inhibition (Kallikrein-4 [5])	inhibition [6]	further results
CC[C@H](C)[C@@H]1NC(=O)[C@@H]2CCCN2C(=O)[C@@H]2CCCN2C(=O)[C@H]([C@@H](C)CC)NC(=O)[C@H](CO)NC(=O)[C@H](CCCNC(=N)N)NC(=O)[C@H]([C@@H](C)O)NC(=O)[C@@H]2CSSC[C@H](NC1=O)C(=O)N[C@@H](Cc1ccccc1)C(=O)N1CCC[C@H]1C(=O)N[C@H](C(=O)O)CC(=O)NCC(=O)N[C@@H](CCCNC(=N)N)C(=O)N2 (GRCTRSIPPICFPD-OH; disulfide 3-11; lactam N-14)	381 nM	0.03 nM	121 nM				
CC[C@H](C)[C@@H]1NC(=O)[C@@H]2CCCN2C(=O)[C@@H]2CCCN2C(=O)[C@H](Cc2ccc(O)cc2)NC(=O)[C@H](CO)NC(=O)[C@H](CCCNC(=N)N)NC(=O)[C@H]([C@@H](C)O)NC(=O)[C@@H]2CSSC[C@H](NC1=O)C(=O)N[C@@H](Cc1ccccc1)C(=O)N1CCC[C@H]1C(=O)N[C@H](C(=O)O)CC(=O)NCC(=O)N[C@@H](CCCNC(=N)N)C(=O)N2 (GRCTRSYPPICFPD-OH; disulfide 3-11; lactam N-14)	214 nM	0.16 nM	549 nM				
C[C@@H](O)[C@@H]1NC(=O)[C@@H](NC(=O)[C@H](CCCNC(=N)N)NC(=O)CN)CSSC[C@@H](C(=O)N[C@@H](Cc2cnc[nH]2)C(=O)O)NC(=O)[C@H](CCCNC(=N)N)NC(=O)[C@@H]2CCCN2C(=O)[C@@H]2CCCN2C(=O)[C@H](CC(=O)O)NC(=O)[C@H](CO)NC(=O)[C@H](CCCCN)NC1=O (H-GRCTKSDPPRCH-OH; disulfide 3-11)	> 50000 nM	2830 nM	17100 nM				
CC[C@H](C)[C@@H]1NC(=O)[C@@H]2CSSC[C@H](NC(=O)[C@H]([C@@H](C)CC)NC(=O)[C@@H]3CCCN3C(=O)[C@@H]3CCCN3C(=O)[C@H]([C@@H](C)CC)NC(=O)[C@H](CO)NC(=O)[C@H](CCCNC(=N)N)NC1=O)C(=O)N[C@@H](CC(N)=O)C(=O)N1CCC[C@H]1C(=O)N[C@@H](CC(N)=O)C(=O)NCC(=O)N[C@@H](Cc1c[nH]c3ccccc13)C(=O)N2 (cyclo(CIRSIPPICNPNGW); disulfide 1-9)		379 nM		362 nM			Ki (Kallikrein-4 [4]): 9 nM
CC[C@H](C)[C@@H]1NC(=O)[C@@H]2CSSC[C@H](NC(=O)[C@H]([C@@H](C)CC)NC(=O)[C@@H]3CCCN3C(=O)[C@@H]3CCCN3C(=O)[C@H](CCCCN)NC(=O)[C@H](CO)NC(=O)[C@H](CCCNC(=N)N)NC1=O)C(=O)N[C@@H](CC(N)=O)C(=O)N1CCC[C@H]1C(=O)N[C@@H](CC(N)=O)C(=O)NCC(=O)N[C@@H](Cc1c[nH]c3ccccc13)C(=O)N2 (cyclo(CIRSKPPICNPNGW); disulfide 1-9)		3200 nM		> 50000 nM			Ki (Kallikrein-4 [4]): 19.9 nM
CC[C@H](C)[C@@H]1NC(=O)[C@@H]2CCCN2C(=O)[C@@H]2CCCN2C(=O)[C@H](CC(=O)O)NC(=O)[C@H](CO)NC(=O)[C@H](CCCNC(=N)N)NC(=O)[C@H]([C@@H](C)O)NC(=O)[C@@H]2CSSC[C@H](NC1=O)C(=O)N[C@@H](CC(N)=O)C(=O)N1CCC[C@H]1C(=O)N[C@@H](CC(N)=O)C(=O)NCC(=O)N[C@@H]([C@@H](C)O)C(=O)N2 (cyclo(CNPNGTCTRSDPPI); disulfide 1-7)					inactive	29%	inhibition [7]: 34%; inhibition [8]: inactive; inhibition [9]: 31%
CC[C@H](C)[C@@H]1NC(=O)[C@@H]2CCCN2C(=O)[C@@H]2CCCN2C(=O)[C@H]([C@@H](C)CC)NC(=O)[C@H](CO)NC(=O)[C@H](CCCNC(=N)N)NC(=O)[C@H]([C@@H](C)O)NC(=O)[C@@H]2CSSC[C@H](NC1=O)C(=O)N[C@@H](CC(N)=O)C(=O)N1CCC[C@H]1C(=O)N[C@@H](CC(N)=O)C(=O)NCC(=O)N[C@@H]([C@@H](C)O)C(=O)N2 (cyclo(CNPNGTCTRSIPPI); disulfide 1-7)				2.1 nM	Active	41%	inhibition (Plasminogen [10]): 50%; Ki (Trypsin [11]): 0.7 nM; inhibition (Homo sapiens): 60%; inhibition [7]: 47%; inhibition [8]: 80%; Ki (Kallikrein-7 [12]): 16.8 nM; inhibition [13]: 85%
CC[C@H](C)[C@@H]1NC(=O)[C@@H]2CCCN2C(=O)[C@@H]2CCCN2C(=O)[C@H](CC(N)=O)NC(=O)[C@H](CO)NC(=O)[C@H](CCCNC(=N)N)NC(=O)[C@H]([C@@H](C)O)NC(=O)[C@@H]2CSSC[C@H](NC1=O)C(=O)N[C@@H](CC(N)=O)C(=O)N1CCC[C@H]1C(=O)N[C@@H](CC(N)=O)C(=O)NCC(=O)N[C@@H]([C@@H](C)O)C(=O)N2 (cyclo(CNPNGTCTRSNPPI); disulfide 1-7)				5.2 nM	Active	37%	inhibition (Kallikrein-7 [14]): 97%; inhibition [15]: 93%; Ki (Kallikrein-7 [12]): 0.8 nM; inhibition (Prothrombin [16]): 49%
CC[C@H](C)[C@@H]1NC(=O)[C@@H]2CCCN2C(=O)[C@@H]2CCCN2C(=O)[C@H](Cc2ccc(O)cc2)NC(=O)[C@H](CO)NC(=O)[C@H](CCCNC(=N)N)NC(=O)[C@H]([C@@H](C)O)NC(=O)[C@@H]2CSSC[C@H](NC1=O)C(=O)N[C@@H](CC(N)=O)C(=O)N1CCC[C@H]1C(=O)N[C@@H](CC(N)=O)C(=O)NCC(=O)N[C@@H]([C@@H](C)O)C(=O)N2 (cyclo(CNPNGTCTRSYPPI); disulfide 1-7)							inhibition [9]: 26%; inhibition [15]: Active; inhibition [13]: 75%; inhibition (Prothrombin [16]): 62%
